Sampled rows, rich in hits. Any-hit rate of the full collection: about 1.4%.
m-calpain inh – calpain II (pig) inhibition. purified calpain II, fluorogenic peptide substrate, 30 min. inhibition, % at 16 µM. 220,000 compounds, 0.37% hits. AID 1236;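 active means inhibition above about 50%, limit read from the data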
thrombin 1536 – thrombin (human) inhibition. P00734. alpha-thrombin, Boc-VPR-AMC fluorogenic substrate cleavage. inhibition, % at 5 µM. 220,000 compounds, 0.26% hits;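 active means inhibition at or above 40%; inactive means inhibition below 40%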;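 further: 0% = enzyme with no compound and 100% = wells without enzyme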
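System – human alpha-thrombin protein · Reagent – Boc-VPR-AMC substrate, 15 µM final · Compound – 5 µM single dose in 0.2% DMSO · Schedule – reaction at room temperature · Technique – AMC fluorescence at 355 nm excitation and 460 nm emission · Read-out basis – % inhibition relative to enzyme controls and enzyme-free blanks · Control set – no-compound enzyme wells and no-enzyme blanks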
FXIa inh – blocks human coagulation factor XIa protease activity; P03951; 220,000 compounds, 0.14% hits; inhibition, % at 5 µM; AID 798; purified FXIa, Boc-Glu-Ala-Arg-AMC fluorogenic substrate;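 active means inhibition of at least 40%; inactive means inhibition below 40%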;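 further: fluorescence of freed AMC excited at 355 nm; 0% = enzyme without compound and 100% = no enzyme blank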
FXIIa inh 1536 – factor XIIa (human) inhibition | P00748 | purified FXIIa, Boc-QGR-AMC fluorogenic substrate, 2 h | inhibition, % at 5 µM | 220,000 compounds, 0.3% hits | AID 800; in the data active means inhibition above about 40%;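 further: 0% = enzyme with no compound and 100% = blank without enzyme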
Target sequence (P00748 20-372 limits assumed): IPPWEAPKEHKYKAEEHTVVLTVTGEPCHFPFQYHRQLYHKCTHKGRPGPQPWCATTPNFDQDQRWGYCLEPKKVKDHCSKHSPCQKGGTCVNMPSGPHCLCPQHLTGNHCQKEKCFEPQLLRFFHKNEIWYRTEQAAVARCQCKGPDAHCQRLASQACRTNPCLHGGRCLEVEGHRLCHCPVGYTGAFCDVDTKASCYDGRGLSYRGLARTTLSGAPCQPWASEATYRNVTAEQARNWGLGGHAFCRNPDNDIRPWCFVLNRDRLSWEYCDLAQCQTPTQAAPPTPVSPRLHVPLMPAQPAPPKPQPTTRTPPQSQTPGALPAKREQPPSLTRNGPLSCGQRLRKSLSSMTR
Target sequence (P00748 373-615 limits assumed): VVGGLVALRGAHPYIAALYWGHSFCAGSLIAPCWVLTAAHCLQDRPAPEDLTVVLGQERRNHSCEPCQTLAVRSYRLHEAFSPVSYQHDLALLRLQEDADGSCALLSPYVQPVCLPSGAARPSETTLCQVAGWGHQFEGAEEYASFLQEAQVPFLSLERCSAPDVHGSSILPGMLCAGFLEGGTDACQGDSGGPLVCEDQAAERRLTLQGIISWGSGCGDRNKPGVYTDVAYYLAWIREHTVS
hK5 inh – inhibitors of human kallikrein 5. Q9Y337. recombinant hK5, fluorogenic AMC substrate cleavage. inhibition, % at 5 µM. 210,000 compounds, 0.59% hits;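 active means inhibition of 40% or more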;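 further: 0% = enzyme controls without compound and 100% = no-enzyme blanks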
* hit, by the source's call; · = no result shown.

SMILES	m-calpain inh	thrombin 1536	FXIa inh	FXIIa inh 1536	hK5 inh
Cc1ccc(C(=O)NNC(=O)c2ccc3ncccc3c2)cc1	52*	-4	-7	-1	-13
O=C(COC(=O)CCc1nc2ccccc2c(=O)[nH]1)Nc1ccccc1Cl	-3	-1	1	7	1
CN(C(=O)c1coc(=O)c2ccccc12)c1ccc(F)cc1	-9	-1	-4	3	-8
O=C(NCC1CCCO1)C(c1cccnc1)N(C(=O)Cc1cccs1)c1ccccc1 (configuration not stated)	2	2	-3	7	41*
COc1cccc(C2=CC(c3ccc(OC)c(OC)c3OC)n3nnnc3N2)c1 (configuration not stated)	32	-2	-6	-5	-8
CNC(=S)N(CCc1c(C)[nH]c2ccc(C)cc12)Cc1ccco1	-11	0	5	9	-7
CCOC(=O)/C(C#N)=C/c1cn(CCC(=O)O)nc1-c1ccc(OC)cc1	-13	-7	-2	5	-1
COc1ccc(OC)c(C2CC(c3c(-c4ccccc4)c4cc(Cl)ccc4[nH]c3=O)=NN2S(C)(=O)=O)c1 (configuration not stated)	-18	3	0	8	42*
Cc1ccc(S(=O)(=O)Nc2ccc(Cl)cc2C(=O)c2ccccc2)cc1	16	-4	6	8	-7
Cc1ccc(CSCC(=O)Nc2ccc3c(c2)OCO3)cc1	-7	-3	17	26	46*
CC(=O)Nc1ccc(Nc2ccc(S(=O)(=O)C(F)(F)F)cc2[N+](=O)[O-])cc1	55*	-16	-8	1	-2
COc1ccc(-c2cc(C(=O)N3CCCc4ccccc43)no2)cc1	53*	2	5	14	-19
Cn1c(NCc2ccccc2)nc2c1c(=O)n(Cc1ccc(Br)cc1)c(=O)n2C	78*	1	0	9	1
COc1ccc(/C=C/C(=O)NC(=S)Nc2cc3oc4ccccc4c3cc2OC)cc1	62*	-3	0	11	-17
O=C1c2cccc3cccc(c23)C(=O)N1CCN1CCN(C(=S)Nc2ccccc2)CC1	-7	3	10	14	0
COc1ccc(CNc2nc3c(c(=O)n(Cc4ccc(Br)cc4)c(=O)n3C)n2C)cc1	89*	-1	-3	2	-5
COc1ccccc1CNC(=O)CSc1nc(C)cs1	8	-9	-3	5	-1
COc1ccc(NC(=O)CCCn2cc([N+](=O)[O-])cn2)cc1	-2	-19	-2	5	0
N#CC(C(=O)NC1CC1)c1nc2ccccc2nc1N1CCN(C/C=C/c2ccccc2)CC1 (configuration not stated)	-340	-1	5	13	6
O=C1CC(N2CCC(c3nc4ccccc4o3)CC2)C(=O)N1c1ccc(Cl)c(C(F)(F)F)c1 (configuration not stated)	-14	-4	42*	-8	-21
CCOc1c(C(=O)CC)cc2c(C)cc(=O)oc2c1C	-12	1	13	17	-12
CCc1ccc(NC(=O)CCn2cccc2)cc1	-53	11	41*	14	15
CC(=O)c1ccc(S(=O)(=O)Nc2ccc(-c3cn4c(n3)SCC4)cc2)cc1	-276	42*	0	5	4
O=C(Nc1ccc(Cl)cc1)C1CCCN(S(=O)(=O)c2cnc[nH]2)C1 (configuration not stated)	-17	2	7	15	-4
Nn1c(Cc2cccc3ccccc23)nnc1SCc1ccc(Cl)c(Cl)c1	55*	1	7	11	-7
SMILES	m-calpain inh	thrombin 1536	FXIa inh	FXIIa inh 1536	hK5 inh
O=C(COC(=O)c1ccc(O)cc1)NCCCc1ccccc1	25	91*	28	43*	23
CCCCNC(=O)CCC(=O)Nc1ccc2nc(N3CCC(C)CC3)cc(C)c2c1	-326	-7	-2	8	1
Cc1ccccc1NC(=O)COC(=O)CCc1ccccc1	64*	-2	-1	13	-3
COc1cc(OC)cc(-n2nnnc2SCC(=O)Nc2ccc(C(C)=O)cc2)c1	12	89*	0	9	19
CCN=C1SCC(=O)N1c1ccc(OC)cc1	9	14	7	11	44*
CCOc1ccc(N2C(=O)/C(=C/c3cccs3)N(C)C2=S)cc1	-30	-4	4	4	1
O=C(C1=C[C@@H](c2ccccc2)C[C@@H](OCc2ccc(CO)cc2)O1)N1CCOCC1	2	2	4	12	6
CC(=O)/C(=C\N(C)C)Sc1ccc(Cl)cc1	6	0	9	5	5
O=C(COC(=O)c1ccc2ncsc2c1)Nc1ncc(Cl)cc1Cl	18	-7	0	8	11
CC(C)c1ccc(-c2c(C#N)c(N)nc(SCC(=O)N3CCCCCC3)c2C#N)cc1	-112	41*	-6	5	-2
O=S(=O)(Nc1nc(-c2sccc2Cl)cs1)c1cc(Cl)ccc1Cl	54*	4	7	15	-13
Nn1c(Cc2cccc3ccccc23)nnc1SCc1c(Cl)cccc1Cl	17	1	9	10	-17
Cc1ccc(C(=O)N2CCCC(CCC(=O)N3CCN(c4ccccn4)CC3)C2)s1 (configuration not stated)	-5	-3	-4	8	-2
Cc1oc2c(c1C(=O)c1ccc(Cl)cc1)C(=O)C(=O)c1ccccc1-2	62*	2	6	13	-7
CCCn1c(=S)[nH]c2cc(C(=O)N3CCc4ccccc4C3)ccc2c1=O	57*	-10	-1	5	1
COc1ccccc1CNC(=O)C(Cc1c[nH]c2ccccc12)NC(=O)OCc1ccccc1 (configuration not stated)	-6	-11	-6	-4	-17
Cc1nc(SCC(=O)Nc2ccccc2)c2oc3ccccc3c2n1	46	1	6	13	-7
COc1ccc(S(=O)(=O)NCCC(C)C)cc1OC	22	10	4	18	121*
Cc1cc(C)n2nc(SCc3nnc(SCc4ccccc4Cl)s3)nc2n1	50*	19	-5	0	-25
COc1ccc(C2C=C(c3ccc(Br)cc3)Nc3nc(N4C(=O)CCC4=O)nn32)cc1 (configuration not stated)	-401	53*	-3	13	-85
CCc1cc2c(SCC(=O)N(C)C3CCS(=O)(=O)C3)ncnc2s1 (configuration not stated)	7	19	51*	23	37
Cc1cc(C)c(S(=O)(=O)N2CCN(c3ccc([N+](=O)[O-])c(NCC4CCCO4)c3)CC2)c(C)c1 (configuration not stated)	16	23	3	18	41*
CCOC(=O)C(=CNc1cccc(C)c1C)C(=O)OCC	52*	45*	-9	19	7
O=C(CC(Nc1ccc(F)cc1)C(=O)OCC(=O)c1cccs1)c1ccccc1 (configuration not stated)	6	50*	-6	6	-2
O=c1c2c(nc3c(-c4ccc(Cl)cc4)c[nH]n13)CCCC2	-134	3	-6	-8	-248
CC1CCCN(c2nc3ccsc3c(=O)s2)C1 (configuration not stated)	-7	-9	6	10	-13
CCOC(=O)c1c(N)nn(C(=O)C(C)C)c1-c1ccc(OC)cc1	9	-4	-1	6	-14
